Test results as given in ChEMBL document CHEMBL3352716 (ACS Med Chem Lett, 2014).

Key:
[1] = system: Bel-7402; experiment: Induction of apoptosis in human Bel7402 cells assessed as viable cells after 48 hrs at 0.125 uM by Annexin V/propidium iodide staining-based flow cytometric analysis (reference value: 92.80%); assay type: functional; details: Bel-7402, 48 h, read-out: Activity
[2] = Cell cycle arrest in human Bel7402 cells assessed as cells at S phase at 0.25 uM after 48 hrs by propidium iodide staining-based flow cytometric analysis (reference value: 40.82%); assay type: functional; details: Bel-7402
[3] = Cell cycle arrest in human Bel7402 cells assessed as cells at G2 phase at 0.25 uM after 48 hrs by propidium iodide staining-based flow cytometric analysis (reference value: 19.52%); assay type: functional; details: Bel-7402
[4] = system: Bel-7402; experiment: Induction of apoptosis in human Bel7402 cells assessed as necrotic cells after 48 hrs at 0.125 uM by Annexin V/propidium iodide staining-based flow cytometric analysis (reference value: 1.99%); assay type: functional
[5] = system: MCF7; experiment: Antiproliferative activity against human MCF7 cells assessed as growth inhibition after 72 hrs by MTT assay; assay type: functional, cell-based; details: MCF7, 72 h
How it was run: (§1)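 MTT proliferation assay on human K562 leukaemia, MCF-7 breast adenocarcinoma, Bel-7402 hepatocellular carcinoma and MGC-803 gastric cancer cells. Drug exposure 72 h. IC50 is the concentration inhibiting 50% of cell growth. Means ± SD, n = 3.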

[6] = system: Bel-7402; experiment: Induction of apoptosis in human Bel7402 cells assessed as early apoptotic cells after 48 hrs at 0.125 uM by Annexin V/propidium iodide staining-based flow cytometric analysis (reference value: 0.64%); assay type: functional
[7] = system: Bel-7402; experiment: Induction of apoptosis in human Bel7402 cells assessed as late apoptotic cells after 48 hrs at 0.5 uM by Annexin V/propidium iodide staining-based flow cytometric analysis (reference value: 5.21%); assay type: functional
[8] = Cell cycle arrest in human Bel7402 cells assessed as cells at S phase at 0.5 uM after 48 hrs by propidium iodide staining-based flow cytometric analysis (reference value: 40.82%); assay type: functional; details: Bel-7402
[9] = Cell cycle arrest in human Bel7402 cells assessed as cells at G2 phase at 0.5 uM after 48 hrs by propidium iodide staining-based flow cytometric analysis (reference value: 19.52%); assay type: functional; details: Bel-7402
[10] = system: Bel-7402; experiment: Induction of apoptosis in human Bel7402 cells assessed as necrotic cells after 48 hrs at 0.5 uM by Annexin V/propidium iodide staining-based flow cytometric analysis (reference value: 1.99%); assay type: functional
[11] = Cell cycle arrest in human Bel7402 cells assessed as cells at G1 phase at 0.25 uM after 48 hrs by propidium iodide staining-based flow cytometric analysis (reference value: 39.66%); assay type: functional; details: Bel-7402
[12] = system: NCI-H460; experiment: Anticancer activity against human NCI-H460 cells by MTT assay; assay type: functional, cell-based
How it was run: (§2)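 MTT cytotoxicity run on paired parental and transporter-overexpressing lines: SW620 vs ABCB1-overexpressing SW620/AD300, and NCI-H460 vs ABCG2-overexpressing NCI-H460/MX20. IC50 is the concentration inhibiting 50% of cell growth. Concentrations tested up to 100 μM.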

[13] = Anticancer activity against ABCG2-overexpressing human NCI-H460/MX20 cells by MTT assay; assay type: functional, cell-based; how it was run: as §2
[14] = Cell cycle arrest in human Bel7402 cells assessed as cells at G1 phase at 0.5 uM after 48 hrs by propidium iodide staining-based flow cytometric analysis (reference value: 39.66%); assay type: functional; details: Bel-7402
[15] = Cell cycle arrest in human Bel7402 cells assessed as cells at G1 phase at 0.125 uM after 48 hrs by propidium iodide staining-based flow cytometric analysis (reference value: 39.66%); assay type: functional; details: Bel-7402
[16] = Cell cycle arrest in human Bel7402 cells assessed as cells at S phase at 0.125 uM after 48 hrs by propidium iodide staining-based flow cytometric analysis (reference value: 40.82%); assay type: functional; details: Bel-7402
[17] = system: Bel-7402; experiment: Induction of apoptosis in human Bel7402 cells assessed as late apoptotic cells after 48 hrs at 0.25 uM by Annexin V/propidium iodide staining-based flow cytometric analysis (reference value: 5.21%); assay type: functional
[18] = system: Bel-7402; experiment: Induction of apoptosis in human Bel7402 cells assessed as necrotic cells after 48 hrs at 0.25 uM by Annexin V/propidium iodide staining-based flow cytometric analysis (reference value: 1.99%); assay type: functional
[19] = Anticancer activity against ABCB1-overexpressing human SW620/AD300 cells by MTT assay; assay type: functional, cell-based; details: SW-620; how it was run: as §2
[20] = system: SW-620; experiment: Anticancer activity against human SW620 cells by MTT assay; assay type: functional, cell-based; how it was run: as §2
[21] = system: Bel-7402; experiment: Induction of apoptosis in human Bel7402 cells assessed as viable cells after 48 hrs at 0.25 uM by Annexin V/propidium iodide staining-based flow cytometric analysis (reference value: 92.80%); assay type: functional; details: Bel-7402, 48 h, read-out: Activity
[22] = Cytotoxicity against human L02 cells by MTT assay; assay type: cell-based
How it was run: (§3)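 Toxicity compared on human normal liver L-02 cells and human liver cancer Bel-7402 cells run side by side. Survival curves by MTT after 72 h treatment. IC50 is the concentration inhibiting 50% of cell growth.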

[23] = system: Bel-7402; experiment: Selectivity index, ratio of IC50 for human L02 cells to ratio of IC50 for human Bel-7402 cells; assay type: functional
How it was run: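 Selectivity index is IC50 on normal L-02 liver cells divided by IC50 on Bel-7402 tumour cells. Both IC50 values come from MTT survival curves after 72 h exposure.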

[24] = system: Bel-7402; experiment: Induction of apoptosis in human Bel7402 cells after 48 hrs by Annexin V/propidium iodide staining-based flow cytometric analysis; assay type: functional, cell-based
[25] = Anticancer activity against human Bel7402 cells assessed as growth inhibition by MTT assay; assay type: functional, cell-based; details: Bel-7402; how it was run: as §3
[26] = system: Bel-7402; experiment: Induction of apoptosis in human Bel7402 cells assessed as late apoptotic cells after 48 hrs at 0.125 uM by Annexin V/propidium iodide staining-based flow cytometric analysis (reference value: 5.21%); assay type: functional
[27] = system: Bel-7402; experiment: Induction of apoptosis in human Bel7402 cells assessed as early apoptotic cells after 48 hrs at 0.25 uM by Annexin V/propidium iodide staining-based flow cytometric analysis (reference value: 0.64%); assay type: functional
[28] = Antiproliferative activity against human Bel7402 cells assessed as growth inhibition after 72 hrs by MTT assay; assay type: functional, cell-based; details: Bel-7402, 72 h; how it was run: as §1
[29] = system: Bel-7402; experiment: Induction of apoptosis in human Bel7402 cells assessed as viable cells after 48 hrs at 0.5 uM by Annexin V/propidium iodide staining-based flow cytometric analysis (reference value: 92.80%); assay type: functional; details: Bel-7402, 48 h, read-out: Activity
[30] = system: K562; experiment: Antiproliferative activity against human K562 cells assessed as growth inhibition after 72 hrs by MTT assay; assay type: functional, cell-based; details: K562, 72 h; how it was run: as §1
[31] = Cell cycle arrest in human Bel7402 cells assessed as cells at G2 phase at 0.125 uM after 48 hrs by propidium iodide staining-based flow cytometric analysis (reference value: 19.52%); assay type: functional; details: Bel-7402
[32] = system: MGC-803; experiment: Antiproliferative activity against human MGC803 cells assessed as growth inhibition after 72 hrs by MTT assay; assay type: functional, cell-based; details: MGC-803, 72 h; how it was run: as §1
[33] = system: Bel-7402; experiment: Induction of apoptosis in human Bel7402 cells assessed as early apoptotic cells after 48 hrs at 0.5 uM by Annexin V/propidium iodide staining-based flow cytometric analysis (reference value: 0.64%); assay type: functional

C=C1C(=O)[C@]23[C@H](OC(=O)c4ccc(N(CCCl)CCCl)cc4)[C@H]1CC[C@H]2[C@@]12CO[C@@]3(O)[C@@H](O)[C@@H]1C(C)(C)CC[C@@H]2O
viability at 0.125 µM [1]: 87.1%
Activity [2]: 44.8%
Activity [3]: 9.98%
Activity [4]: 2.12%
IC50 [5]: 680 nM
Activity [6]: 1.11%
Activity [7]: 37.51%
Activity [8]: 43.6%
Activity [9]: 4.46%
Activity [10]: 1.29%
Activity [11]: 45.2%
IC50 [12]: 2350 nM
IC50 [13]: 2910 nM
Activity [14]: 52%
Activity [15]: 45.6%
Activity [16]: 41.3%
Activity [17]: 19.85%
Activity [18]: 1.23%
IC50 [19]: 1860 nM
IC50 [20]: 1960 nM
viability at 0.25 µM [21]: 75.8%
IC50 [22]: 4030 nM
Ratio IC50 [23]: 8.06
Activity [24]: Dose-dependent effect
IC50 [25]: 500 nM
Activity [26]: 10.77%
Activity [27]: 3.14%
IC50 [28]: 500 nM
viability at 0.5 µM [29]: 50.7%
IC50 [30]: 1120 nM
Activity [31]: 13%
IC50 [32]: 1090 nM
Activity [33]: 10.53%
